Source: ChEMBL document CHEMBL1166015, “Design, synthesis, and docking of highly hypolipidemic agents: Schizosaccharomyces pombe as a new model for evaluating alpha-asarone-based HMG-CoA reductase inhibitors” (Bioorg Med Chem, 2010)

Key:
[1] = target: T1, 3-hydroxy-3-methylglutaryl-coenzyme A reductase (Schizosaccharomyces pombe 972h-, UniProt Q10283); test: Inhibition of Schizosaccharomyces pombe HMG-CoA reductase by spectrophotometry
T1 sequence (Q10283 whole entry): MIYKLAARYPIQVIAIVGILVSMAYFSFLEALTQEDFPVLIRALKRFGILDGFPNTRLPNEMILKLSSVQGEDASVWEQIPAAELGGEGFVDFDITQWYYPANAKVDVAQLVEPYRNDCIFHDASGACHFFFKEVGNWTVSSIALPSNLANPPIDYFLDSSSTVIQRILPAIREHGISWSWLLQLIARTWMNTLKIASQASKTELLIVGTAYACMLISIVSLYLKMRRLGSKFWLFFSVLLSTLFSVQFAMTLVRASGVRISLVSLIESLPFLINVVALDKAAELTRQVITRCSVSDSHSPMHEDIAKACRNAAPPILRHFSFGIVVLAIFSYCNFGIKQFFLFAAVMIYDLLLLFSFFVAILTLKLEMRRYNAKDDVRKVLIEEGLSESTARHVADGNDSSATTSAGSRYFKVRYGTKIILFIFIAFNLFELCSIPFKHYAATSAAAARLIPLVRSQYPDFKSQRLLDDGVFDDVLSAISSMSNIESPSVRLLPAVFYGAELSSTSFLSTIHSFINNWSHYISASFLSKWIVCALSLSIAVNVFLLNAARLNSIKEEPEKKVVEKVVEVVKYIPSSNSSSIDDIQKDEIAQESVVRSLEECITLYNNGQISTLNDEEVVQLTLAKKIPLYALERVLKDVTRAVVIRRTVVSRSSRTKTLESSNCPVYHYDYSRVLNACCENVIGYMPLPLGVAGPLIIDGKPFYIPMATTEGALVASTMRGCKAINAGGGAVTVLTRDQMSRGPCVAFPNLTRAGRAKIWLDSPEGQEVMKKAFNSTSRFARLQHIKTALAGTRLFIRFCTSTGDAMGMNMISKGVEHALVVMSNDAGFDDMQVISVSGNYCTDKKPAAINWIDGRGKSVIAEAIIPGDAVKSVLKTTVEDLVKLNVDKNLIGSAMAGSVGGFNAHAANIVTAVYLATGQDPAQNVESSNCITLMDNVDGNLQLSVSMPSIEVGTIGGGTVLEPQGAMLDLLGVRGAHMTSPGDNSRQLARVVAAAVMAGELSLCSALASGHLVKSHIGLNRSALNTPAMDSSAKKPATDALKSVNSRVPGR
Outline: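 Membrane HMGR partially purified from S. pombe 972 h (YPD, 28 °C, 48 h) via centrifugation, Triton X-100 solubilization, 65 °C heat step, ammonium sulfate and calcium phosphate gel. Enzyme activated 37 °C 30 min, pre-incubated with compound (DMSO stocks 1–5 mM) 30 min at 37 °C. Assay: 200 µg enzyme, 0.13 mM HMG-CoA, 50 mM Tris-HCl pH 7.5; started with 0.13 mM NADPH; A340 decrease over 2 min; triplicate; IC50 derived.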

[2] = tested on: Mus musculus; test: Hypolipidemic activity in ICR mouse assessed as decrease in Tyloxapol-induced total cholesterol level at 50 mg/kg, ip administered 1 hr before Tyloxapol challenge and 22, 48 hrs after Tyloxapol challenge measured after 22 hrs relative to control; assay type: functional; parameters: scale not given: the % may be the effect or the level left; details: route oral, in the assay text read “po administered” for “ip administered”
Outline: (§1)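 Male ICR mice (24–27 g), groups of six. Hyperlipidemia induced by ip Tyloxapol (Triton WR 1339) 400 mg/kg in water. Drug given at 5 mL/kg 1 h before and 22 and 48 h after injection; vehicle controls. Blood drawn 22 h post-injection by periorbital bleeding. Serum total cholesterol, HDL-C and triglycerides measured on an automatic analyzer; LDL-C by the Friedewald equation. Values are % of the Tyloxapol group, mean ± SE.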

[3] = tested on: Mus musculus; test: Hypolipidemic activity in ICR mouse assessed as decrease in Tyloxapol-induced total cholesterol level at 100 mg/kg, ip administered 1 hr before Tyloxapol challenge and 22, 48 hrs after Tyloxapol challenge measured after 22 hrs relative to control; assay type: functional; parameters: scale not given: the % may be the effect or the level left; details: route oral, in the assay text read “po administered” for “ip administered”; outline: as §1
[4] = tested on: Mus musculus; test: Hypolipidemic activity in ICR mouse assessed as decrease in Tyloxapol-induced LDL-cholesterol level at 50 mg/kg, ip administered 1 hr before Tyloxapol challenge and 22, 48 hrs after Tyloxapol challenge measured after 22 hrs relative to control; assay type: functional; parameters: scale not given: the % may be the effect or the level left; details: route oral, in the assay text read “po administered” for “ip administered”; outline: as §1
[5] = tested on: Mus musculus; test: Hypolipidemic activity in ICR mouse assessed as decrease in Tyloxapol-induced LDL-cholesterol level at 100 mg/kg, ip administered 1 hr before Tyloxapol challenge and 22, 48 hrs after Tyloxapol challenge measured after 22 hrs relative to control; assay type: functional; parameters: scale not given: the % may be the effect or the level left; details: route oral, in the assay text read “po administered” for “ip administered”; outline: as §1
[6] = tested on: Mus musculus; test: Hypolipidemic activity in ICR mouse assessed as decrease in Tyloxapol-induced HDL-cholesterol level at 50 mg/kg, ip administered 1 hr before Tyloxapol challenge and 22, 48 hrs after Tyloxapol challenge measured after 22 hrs relative to control; assay type: functional; parameters: scale not given: the % may be the effect or the level left; details: route oral, in the assay text read “po administered” for “ip administered”; outline: as §1
[7] = tested on: Mus musculus; test: Hypolipidemic activity in ICR mouse assessed as decrease in Tyloxapol-induced HDL-cholesterol level at 100 mg/kg, ip administered 1 hr before Tyloxapol challenge and 22, 48 hrs after Tyloxapol challenge measured after 22 hrs relative to control; assay type: functional; parameters: scale not given: the % may be the effect or the level left; details: route intraperitoneal; outline: as §1
[8] = tested on: Mus musculus; test: Hypolipidemic activity in ICR mouse assessed as decrease in Tyloxapol-induced triglyceride level at 50 mg/kg, ip administered 1 hr before Tyloxapol challenge and 22, 48 hrs after Tyloxapol challenge measured after 22 hrs relative to control; assay type: functional; parameters: scale not given: the % may be the effect or the level left; details: route intraperitoneal; outline: as §1
[9] = tested on: Mus musculus; test: Hypolipidemic activity in ICR mouse assessed as decrease in Tyloxapol-induced triglyceride level at 100 mg/kg, ip administered 1 hr before Tyloxapol challenge and 22, 48 hrs after Tyloxapol challenge measured after 22 hrs relative to control; assay type: functional; parameters: scale not given: the % may be the effect or the level left; details: route intraperitoneal; outline: as §1
[10] = tested on: Mus musculus; test: Hypolipidemic activity in high cholesterol diet fed ICR mouse assessed as reduction of total cholesterol level at 50 mg/kg, ip after 12 hrs of last cholesterol challenge relative to control; assay type: functional; parameters: scale not given: the % may be the effect or the level left; details: route intraperitoneal
Outline: (§2)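 Male ICR mice (24–27 g), six per group, were fed a high-cholesterol diet ad libitum for 6 days (1.0% cholesterol, 0.5% sodium cholate, 5% butter, 30% sucrose, 10% casein, 53.5% chow). Basal-diet mice served as controls. Dosing was 5 mL/kg and solutions were made fresh. Mice were fasted 12 h before sacrifice and bled periorbitally. Serum TC, HDL-C and TG were read on an analyzer, with LDL-C by Friedewald.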

[11] = tested on: Mus musculus; test: Hypolipidemic activity in high cholesterol diet fed ICR mouse assessed as reduction of total cholesterol level at 100 mg/kg/day, ip after 12 hrs of last cholesterol challenge relative to control; assay type: functional; parameters: scale not given: the % may be the effect or the level left; details: route intraperitoneal; outline: as §2
[12] = tested on: Mus musculus; test: Hypolipidemic activity in high cholesterol diet fed ICR mouse assessed as reduction of triglyceride level at 50 mg/kg/day, po after 12 hrs of last cholesterol challenge relative to control; parameters: scale not given: the % may be the effect or the level left
[13] = tested on: Mus musculus; test: Hypolipidemic activity in high cholesterol diet fed ICR mouse assessed as reduction of triglyceride level at 100 mg/kg/day, po after 12 hrs of last cholesterol challenge relative to control; parameters: scale not given: the % may be the effect or the level left
[14] = tested on: Mus musculus; test: Hypolipidemic activity in high cholesterol diet fed ICR mouse assessed as reduction of LDL cholesterol level at 50 mg/kg/day, po after 12 hrs of last cholesterol challenge relative to control; parameters: scale not given: the % may be the effect or the level left
[15] = tested on: Mus musculus; test: Hypolipidemic activity in high cholesterol diet fed ICR mouse assessed as reduction of HDL cholesterol level at 50 mg/kg/day, po after 12 hrs of last cholesterol challenge relative to control; parameters: scale not given: the % may be the effect or the level left
[16] = tested on: Mus musculus; test: Hypolipidemic activity in high cholesterol diet fed ICR mouse assessed as reduction of LDL cholesterol level at 100 mg/kg/day, po after 12 hrs of last cholesterol challenge relative to control; parameters: scale not given: the % may be the effect or the level left
[17] = tested on: Mus musculus; test: Hypolipidemic activity in high cholesterol diet fed ICR mouse assessed as reduction of HDL cholesterol level at 100 mg/kg/day, po after 12 hrs of last cholesterol challenge relative to control; parameters: scale not given: the % may be the effect or the level left

COC(=O)COc1ccccc1C
IC50 ([1]; read-out: IC50): 91.3 µM

CCCCc1cc(OC)c(OC)cc1OC
IC50 ([1]; read-out: IC50): 219 µM

CCc1ccc(OCC(=O)OC)c([N+](=O)[O-])c1
IC50 ([1]; read-out: IC50): 197 µM

C=CCc1cc(OC)c(OC)cc1O
Activity [2]: -49.79%
Activity [3]: -54.11%
Activity [4]: -42.98%
Activity [5]: -52.07%
Activity [6]: -39.67%
Activity [7]: -41.77%
Activity [8]: -23.2%
Activity [9]: -6.83%
Activity [10]: -33.45%
Activity [11]: -40.67%
IC50 ([1]; read-out: IC50): 78.8 µM
Activity [12]: -37.78%
Activity [13]: -42.39%
Activity [14]: 26.49%
Activity [15]: -40.08%
Activity [16]: -44.22%
Activity [17]: -35.96%

C/C=C/c1ccc(OCCNC(=O)c2ccc(Cl)cc2)c(OC)c1
IC50 ([1]; read-out: IC50): 129 µM

CCCc1cc(OC)c(OC)cc1O
Activity [2]: -76.85%
Activity [3]: -55.75%
Activity [4]: -66.67%
Activity [5]: -35.05%
Activity [6]: -38.67%
Activity [7]: -37.36%
Activity [8]: -60.69%
Activity [9]: -14.84%
Activity [10]: -59.76%
Activity [11]: -24.12%
IC50 ([1]; read-out: IC50): 73.6 µM
Activity [12]: -62.42%
Activity [13]: -38.38%
Activity [14]: -60.81%
Activity [15]: -72.01%
Activity [16]: -22.77%
Activity [17]: -23.07%

CCc1ccccc1OCC(=O)OC
IC50 ([1]; read-out: IC50): 506 µM

CCc1ccc(OCC(=O)OC)cc1
IC50 ([1]; read-out: IC50): 1320 µM

CCOC(=O)COc1cccc(C)c1
IC50 ([1]; read-out: IC50): 182 µM

CCOC(=O)COc1cccc(CC)c1
IC50 ([1]; read-out: IC50): 1620 µM

C=CCc1ccc(OCC(=O)OCC)c(OC)c1
IC50 ([1]; read-out: IC50): 156 µM

CCCCCc1cc(OC)c(OC)cc1OC
IC50 ([1]; read-out: IC50): 84.6 µM

C=CCc1cc(OC)c(OCC(=O)O)cc1[N+](=O)[O-]
IC50 ([1]; read-out: IC50): 144 µM

C=CCc1ccc(OCCNC(=O)c2cccc(Cl)c2)c(OC)c1
IC50 ([1]; read-out: IC50): 239 µM

C/C=C/c1cc(OC)c(OC)cc1N
IC50 ([1]; read-out: IC50): 167 µM

CCCc1ccc(OCC(=O)O)c(OC)c1
Activity [2]: -21.28%
Activity [3]: -22.59%
Activity [4]: -32.56%
Activity [5]: -39.12%
Activity [6]: -18.23%
Activity [7]: -15.32%
Activity [8]: -32.46%
Activity [9]: -29.89%
Activity [10]: -32.83%
Activity [11]: -25.66%
Activity [12]: -38.38%
Activity [13]: -27.55%
Activity [14]: -33.54%
Activity [15]: -15.66%
Activity [16]: -44.51%
Activity [17]: -19.33%

CCCc1cc(OC)c(OCC(=O)OC)cc1[N+](=O)[O-]
Activity [2]: -68.64%
Activity [3]: -60.1%
Activity [4]: -45.69%
Activity [5]: -33.33%
Activity [6]: -23.15%
Activity [7]: -25.81%
Activity [8]: -11.99%
Activity [9]: -19.91%
Activity [10]: -48.64%
Activity [11]: -39.51%
Activity [12]: -41.98%
Activity [13]: -28.78%
Activity [14]: -21.13%
Activity [15]: -11.36%
Activity [16]: -16.76%
Activity [17]: -11.43%

CCOC(=O)COc1cccc(C(C)=O)c1
IC50 [1]: Not Active

C/C=C/c1cc(OC)c(OC)cc1Cl
IC50 ([1]; read-out: IC50): 71.4 µM

CCC(O)c1cc(OC)c(OC)cc1N (stereo not given)
IC50 ([1]; read-out: IC50): 153 µM

C=CCc1ccc(OCC(=O)O)c(OC)c1
IC50 ([1]; read-out: IC50): 73.4 µM

CCC(C)(C)C(=O)O[C@H]1C[C@@H](C)C=C2C=C[C@H](C)[C@H](CC[C@@H]3C[C@@H](O)CC(=O)O3)[C@H]21 [SIMVASTATIN]
IC50 ([1]; read-out: IC50): 95.2 µM

C/C=C/c1cc(OC)c(OC)cc1OC [TRANS-ASARONE]
IC50 ([1]; read-out: IC50): 2490 µM
